Published values gathered from unrelated publications.
Protocols differ between the studies behind these lines.
Target: Mitogen-activated protein kinase 9 (MAPK9, Homo sapiens, UniProt P45984)

Compound | read-out | technique | tested at | remaining binding
COc1cccc(CNC(=O)c2nc3scc(COCc4ccc(C(=O)O)cc4)c3c(=O)[nH]2)c1 | cell-free assay | competition with immobilised ligand | 1 µM | 97.1%
CC(C)(C)c1ccc(-c2nc(CBr)nn2-c2cccc(O)c2)cc1 | cell-free assay | competition with immobilised ligand | 10 µM | 46%
O=C(c1ccc(Nc2ncc(Cl)c(-c3ccc(Cl)s3)n2)cc1)N1CCC(N2CCCC2)CC1 | binding | competition with immobilised ligand | 1 µM | 1.1%
O=C(Nc1c[nH]nc1C(=O)NC1CCNCC1)c1cc(F)cc(F)c1 | binding | competition with immobilised ligand | 1 µM | 100%
N[C@@H]1CCN(c2nccc(-c3cnn4ncccc34)n2)C1 | binding | – | 1 µM | 100%
Cc1cnc(Nc2ccc(C(=O)N3CCC(N4CCCC4)CC3)cc2)nc1-c1cc2ccccc2s1 | binding | competition with immobilised ligand | 1 µM | 14%
CCC(=O)N[C@@H]1CC[C@H](C(=O)N(C)c2ccc(-c3nc4ccccc4o3)cc2)C1 | cell-free assay | competition with immobilised ligand | 1 µM | 98%
CN(C)c1nccc(-c2cnn3ncccc23)n1 | binding | – | 1 µM | 55%
CCC(=N\O)/C(C)=C/c1ccc(F)cc1 | cell-free assay | competition with immobilised ligand | 1 µM | 92%
O=C(c1ccc(Nc2ncc(Cl)c(-c3cc4ccccc4s3)n2)cc1)N1CCC(N2CCCC2)CC1 | binding | competition with immobilised ligand | 1 µM | 9.8%
C[C@@H]1CCN(c2nccc(-c3cnn4ncccc34)n2)C1 | binding | – | 1 µM | 64%
CN(C(=O)c1ccccc1)c1cc(N(C)c2ccc3c(c2)CCc2ccc(C(=O)NCCN4CCOCC4)cc2C3=O)ccc1F | cell-free assay | competition with immobilised ligand | 1 µM | 100%
COc1cnc(Nc2cccc(S(N)(=O)=O)c2)nc1N1CCN(c2ccccc2)C(=O)C1 | binding | competition with immobilised ligand | 1 µM | 69%
FC(F)(F)Oc1cccc(-c2cnc3ccc(-c4ccncc4)nn23)c1 | cell-free assay | competition with immobilised ligand | 5 µM | 76%
N#Cc1ccccc1CSc1nnc2c(n1)[nH]c1ccccc12 | binding | competition with immobilised ligand | 10 µM | 90%
COc1ccc2cc(OCC3(C(=O)O)CN(C(=O)c4ccc(F)cc4)C3)ccc2c1 | cell-free assay | competition with immobilised ligand | 1 µM | 100%
CC1CCCN1c1nccc(-c2cnn3ncccc23)n1 (centres unmarked) | binding | – | 1 µM | 100%
Nc1ncc2c(n1)-c1c([nH]c3ccc(C#CC4CC4)cc13)CCCC2 | binding | competition with immobilised ligand | 1 µM | 81%
C[C@@H]1CN(c2ccc3ncc(-c4ccc5[nH]nc(C6CC6)c5c4)n3n2)C[C@H](C)O1 | binding | competition with immobilised ligand | 50 nM | 80%
O=C(NCCCC1CCCCC1)c1ccc(CNC(=O)c2cnn(-c3ccccc3)c2C(F)(F)F)cc1 | cell-free assay | competition with immobilised ligand | 0.1 µM | 85%
CN(CCCC(F)(F)F)c1nccc(-c2cnn3ncccc23)n1 | binding | – | 1 µM | 90%
CNCc1ccccc1-c1csc([C@H](C)Nc2nc(C)nc3cc(OC)c(OC)cc23)c1 | cell-free assay | competition with immobilised ligand | 1 µM | 71%
CN(c1nccc(-c2cnn3ncccc23)n1)C1CC1 | binding | – | 1 µM | 100%
